Laboratory results from ChEMBL document CHEMBL1145528, “Design and study of some novel ibuprofen derivatives with potential nootropic and neuroprotective properties” (Bioorg Med Chem, 2007).
Active and inactive are the calls of the source. The calls are words filed in the database; no cut-off is given here.

Experiments:
Mus musculus [1] = test: Anti-inflammatory activity against of FCA-induced odema in BALB/c mouse assessed as oedema inhibition at 0.30 mmol/kg, ip; assay type: functional
Outline: (§1)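 FCA (0.05 mL/paw) injected intradermally into right hind paw of mice, left paw as control. Compounds suspended in water with a few drops of Tween 80, given ip 15 min before FCA. After 3 h both hind paws excised and weighed. Oedema is paw weight increase, compared with control animals given only the vehicle. Means SEM, Student's t-test.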

Mus musculus [2] = test: Increase of oedema in BALB/c mouse with FCA-induced inflammation at 0.30 mmol/kg, ip; assay type: functional; outline: as §1
Mus musculus [3] = test: Anti-inflammatory activity against of FCA-induced odema in BALB/c mouse assessed as oedema inhibition at 0.15 mmol/kg, ip; assay type: functional; outline: as §1
Mus musculus [4] = test: Increase of oedema in BALB/c mouse with FCA-induced inflammation at 0.15 mmol/kg, ip; assay type: functional; outline: as §1
[5] = molecular target: T1, Seed linoleate 13S-lipoxygenase-1 (Glycine max) (UniProt P08170); test: Inhibition of soybean lipoxygenase at 0.3 mM; set-up: Activity: scale not given: the % may be the effect or the level left
T1 sequence (whole entry): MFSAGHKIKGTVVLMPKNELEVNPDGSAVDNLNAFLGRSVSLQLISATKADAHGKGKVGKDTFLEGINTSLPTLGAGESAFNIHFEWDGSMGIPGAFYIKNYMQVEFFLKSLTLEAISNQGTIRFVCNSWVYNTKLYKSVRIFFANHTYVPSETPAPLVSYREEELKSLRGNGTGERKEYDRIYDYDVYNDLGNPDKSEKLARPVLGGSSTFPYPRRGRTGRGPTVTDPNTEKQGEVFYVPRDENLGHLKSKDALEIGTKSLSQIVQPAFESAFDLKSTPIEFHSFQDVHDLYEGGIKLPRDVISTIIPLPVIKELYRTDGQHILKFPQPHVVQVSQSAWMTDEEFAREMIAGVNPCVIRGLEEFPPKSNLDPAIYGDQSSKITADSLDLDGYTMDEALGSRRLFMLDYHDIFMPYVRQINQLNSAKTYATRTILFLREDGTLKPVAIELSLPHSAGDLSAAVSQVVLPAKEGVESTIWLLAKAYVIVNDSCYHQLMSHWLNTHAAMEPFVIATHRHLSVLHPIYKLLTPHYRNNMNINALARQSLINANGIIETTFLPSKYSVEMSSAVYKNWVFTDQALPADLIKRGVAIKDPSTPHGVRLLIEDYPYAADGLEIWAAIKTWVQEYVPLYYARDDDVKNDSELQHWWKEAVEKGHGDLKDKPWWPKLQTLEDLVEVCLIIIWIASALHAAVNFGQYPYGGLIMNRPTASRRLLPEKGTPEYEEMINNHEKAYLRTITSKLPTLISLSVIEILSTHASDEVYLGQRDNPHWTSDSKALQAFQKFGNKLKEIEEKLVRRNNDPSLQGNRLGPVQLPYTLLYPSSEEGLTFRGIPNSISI
Outline: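 Soybean lipoxygenase 250 U/mL in Tris buffer pH 9. Compounds in 60% aqueous ethanol at 0.1–0.3 mM. Reaction started with sodium linoleate 0.1 mM and followed for 7 min at 28 °C by 13-hydroperoxylinoleic acid conjugated diene absorbance at 234 nm.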

[6] = molecular target: T2, Seed linoleate 13S-lipoxygenase-1 (Glycine max, UniProt P08170); test: Inhibition of soybean lipoxygenase after 7 mins
T2 sequence (P08170 whole entry): T1 sequence (whole entry)

[7] = molecular target: T3, Acetylcholinesterase (Rattus norvegicus) (UniProt P37136); test: Inhibition of Fischer 344 rat brain acetylcholine esterase at 0.6 mM
T3 sequence (whole entry): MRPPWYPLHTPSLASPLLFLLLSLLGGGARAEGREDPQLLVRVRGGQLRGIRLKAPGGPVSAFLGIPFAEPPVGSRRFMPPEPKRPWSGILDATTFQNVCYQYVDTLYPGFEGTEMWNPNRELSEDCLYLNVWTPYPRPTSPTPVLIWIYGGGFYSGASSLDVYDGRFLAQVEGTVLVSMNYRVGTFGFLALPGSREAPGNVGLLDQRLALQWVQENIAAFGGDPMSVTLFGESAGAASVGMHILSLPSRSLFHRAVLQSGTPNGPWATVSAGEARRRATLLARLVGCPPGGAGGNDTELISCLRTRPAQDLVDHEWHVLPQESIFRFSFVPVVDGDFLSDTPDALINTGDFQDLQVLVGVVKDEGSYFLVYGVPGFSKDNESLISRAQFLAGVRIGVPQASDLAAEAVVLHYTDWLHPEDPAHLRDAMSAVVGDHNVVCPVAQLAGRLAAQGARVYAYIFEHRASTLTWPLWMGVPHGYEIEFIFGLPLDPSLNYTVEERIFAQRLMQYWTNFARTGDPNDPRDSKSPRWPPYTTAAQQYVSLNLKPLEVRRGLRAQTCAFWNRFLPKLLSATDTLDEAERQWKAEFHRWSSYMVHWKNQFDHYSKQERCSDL
Outline: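 Brains from untreated rats homogenised (20 mg/mL) in 0.1 M phosphate buffer, pH 8, as the enzyme source. Acetylthiocholine is the substrate. Activity is read colorimetrically as thiocholine reacting with dithio-bisnitrobenzoic acid and followed as a time course. Percent inhibition is taken at the end of the incubation period.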

Liver microsomes = test: Inhibition of Fe(2+)/ascorbate-induced lipid peroxidation in Fischer 344 rat hepatic microsomal membranes; assay type: functional; details: Microsome
Rattus norvegicus [8] = test: Total cholesterol level in Fischer 344 rat plasma at 0.3 mmol/kg, ip after 24 hrs; assay type: functional
Outline: (§2)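 Compounds given ip at 0.3 mmol/kg 30 min later. Plasma total cholesterol, LDL-cholesterol and triglycerides measured in mg/dl and expressed as percent reduction against the hyperlipidemic control group. SD, Student's t-test.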

Rattus norvegicus [9] = test: LDL level in Fischer 344 rat plasma at 0.3 mmol/kg, ip after 24 hrs; assay type: functional; outline: as §2
Rattus norvegicus [10] = test: Triglyceride level in Fischer 344 rat plasma at 0.3 mmol/kg, ip after 24 hrs; assay type: functional; outline: as §2
Rattus norvegicus [11] = test: Mortality rate in Fischer 344 rat at 1.6 mmol/kg, sc after 4 days; assay type: functional
Outline: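 Rats receive the compound subcutaneously at 1.6 mmol/kg once daily for 4 days. Mortality, perforating gastrointestinal ulcers, melena defecation and body weight change are recorded 24 h after the last injection.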

Rattus norvegicus [12] = test: Gastrointestinal toxicity in Fischer 344 rat assessed as gastrointestinal ulceration at 1.6 mmol/kg, sc after 4 days; assay type: functional
Outline: (§3)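 Rats dosed subcutaneously at 1.6 mmol/kg once daily for 4 days. Perforating gastrointestinal ulcers, melena defecation, body weight change and mortality recorded 24 h after the last injection.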

Rattus norvegicus [13] = test: Body weight change per 100g in Fischer 344 rat at 1.6 mmol/kg, sc after 4 days; assay type: functional; outline: as §3
Rattus norvegicus [14] = test: Decrease in total cholesterol in Fischer 344 rat plasma at 0.3 mmol/kg, ip after 24 hrs relative to control; assay type: functional; set-up: scale not given: the % may be the effect or the level left; outline: as §2
Rattus norvegicus [15] = test: Decrease in LDL level in Fischer 344 rat plasma at 0.3 mmol/kg, ip after 24 hrs relative to control; assay type: functional; set-up: scale not given: the % may be the effect or the level left; outline: as §2
Rattus norvegicus [16] = test: Decrease in triglyceride level in Fischer 344 rat plasma at 0.3 mmol/kg, ip after 24 hrs relative to control; assay type: functional; set-up: scale not given: the % may be the effect or the level left; outline: as §2

Row | Compound | inhibition in vivo at 300 µmol/kg (Mus musculus [1]) [%] | Activity (Mus musculus [2]) [%] | inhibition [7] [%] | Activity (Liver microsomes) | other results
1 | COc1cc(C)ccc1OC(=O)C1CCCN1C(=O)C(C)c1ccc(CC(C)C)cc1 (stereo not drawn) | 43 | 49.6 | 80 | inactive | inhibition in vivo at 150 µmol/kg (Mus musculus [3]): 21%; Activity (Mus musculus [4]): 67.9%; Activity [5]: 78%; IC50 [6]: 140 µM
2 | CC(C)Cc1ccc(C(C)C(=O)N2CCCC2C(=O)O)cc1 (stereo not drawn) |  |  |  | inactive | 
3 | COc1cc(C)ccc1OC(=O)[C@H]1CCCN1C(=O)C(C)C | 1 | 79.3 |  | inactive | inhibition [5]: 42%; Activity [7]: inactive
4 | CC(C)Cc1ccc(C(C)C(=O)O)cc1 (stereo not drawn) [IBUPROFEN] | 53 | 44.6 | 20 |  | Activity (Rattus norvegicus [8]): 111 mg/dL; Activity (Rattus norvegicus [9]): 38 mg/dL; Activity (Rattus norvegicus [10]): 228 mg/dL; Activity (Rattus norvegicus [11]): 50%; Activity (Rattus norvegicus [12]): 88%; Activity (Rattus norvegicus [13]): -13 g; Activity (Rattus norvegicus [14]): 38%; Activity (Rattus norvegicus [15]): 32%; Activity (Rattus norvegicus [16]): 41%
5 | CC(C)C(=O)N1CCC[C@@H]1C(=O)OCCCc1cccnc1 | 1 | 77 |  | inactive | Activity [7]: inactive
6 | CC(C)Cc1ccc(C(C)C(=O)N2CCCC2C(=O)OCCCc2cccnc2)cc1 (stereo not drawn) |  |  | 64 |  | 
7 | CC(C)Cc1ccc([C@H](C)C(=O)O)cc1 |  |  | 20 | inactive | 
8 | O=C(O)[C@@H]1CCCN1 |  |  |  | inactive | 
9 | CC(C)C(=O)N1CCCC1C(=O)O (stereo not drawn) |  |  |  | inactive | 
10 | NCCS [CYSTEAMINE] |  |  |  |  | Activity (Rattus norvegicus [11]): 80%; Activity (Rattus norvegicus [12]): 40%; Activity (Rattus norvegicus [13]): -7 g
